Published values from different studies.
Lines come from different studies, so protocols differ.
Medium: plasma
Route: intravenous

`COCC(=O)N1CCC[C@H](C(=O)NCc2nc(-c3ccc(C#N)cc3)cs2)C1` has a Vd of 0.18 L/kg (male Sprague-Dawley rat; 1 mg/kg).
`Cc1nc(Nc2ncc(C(=O)Nc3c(C)cccc3Cl)s2)cc(N2CCN(CCO)CC2)n1` gave a Vd of 2.4 L/kg (male Sprague-Dawley rat; 1 mg/kg, single dose).
For `C[C@]1(O)CCCN(c2nc(Nc3ccc(S(=O)(=O)N[C@H]4CC[C@H](CN5CCN(c6ccc(C7CCC(=O)NC7=O)cc6F)CC5)CC4)cc3F)ncc2C(F)(F)F)C1` (stereo partly drawn), the Vd was 4 L/kg (rat; 2 mg/kg).
For `CCOCC(=O)N1CCC[C@H](C(=O)NCc2nc(-c3ccc(C)nc3)cs2)C1`, the Vd was 0.3 L/kg (male Sprague-Dawley rat; 1 mg/kg).
The Vd of `Cc1nc(Nc2ncc(C(=O)Nc3c(C)cccc3Cl)s2)cc(N2CC[C@@H](N)C2)n1` is reported as 32.8 L/kg (male Sprague-Dawley rat; 1 mg/kg).
The Vd of `C[C@H]1CN(CC2CCN(c3ccc(C4CCC(=O)NC4=O)cc3F)CC2)CC[C@H]1NS(=O)(=O)c1ccc(Nc2ncc(C(F)(F)F)c(N3CCC[C@](C)(O)C3)n2)c(F)c1` (stereo partly drawn) is reported as 7 L/kg (rat; 2 mg/kg).
`Cc1nc(Nc2ncc(C(=O)Nc3c(C)cccc3Cl)s2)cc(N2CC[C@H](O)C2)n1` gave a Vd of 0.9 L/kg (male Sprague-Dawley rat; 1 mg/kg, single dose).
`C[C@H]1Oc2cc(cnc2N)-c2c(nn(C)c2C#N)CN(C)C(=O)c2ccc(F)cc21` gave a Vd of 2 L/kg (Sprague-Dawley rat; 1 mg/kg, single dose).
For `C[C@]1(O)CCCN(c2nc(Nc3ccc(S(=O)(=O)N[C@H]4CC[C@H](CN5CCN(c6ccc(C7CCC(=O)NC7=O)c(F)c6)CC5)CC4)cc3F)ncc2C(F)(F)F)C1` (stereo partly drawn), the Vd was 3 L/kg (rat; 2 mg/kg).
For `CC(C)(N)COCC(=O)N1CCC[C@H](C(=O)NCc2nc(-c3ccc(C(F)(F)F)cc3)cs2)C1`, the Vd was 4.3 L/kg (male Sprague-Dawley rat; 1 mg/kg).
With `Cn1c(=O)c2[nH]cnc2n(C)c1=O` the Vd was 2.39 L/kg (male Sprague-Dawley rat; 11.25 mg/kg).
The Vd of `Cc1cc(S(=O)(=O)N[C@H]2CC[C@H](CN3CCN(c4cccc(NC5CCC(=O)NC5=O)c4)CC3)CC2)ccc1Nc1ncc(C(F)(F)F)c(N2CCC[C@](C)(O)C2)n1` (stereo partly drawn) is reported as 10 L/kg (rat; 2 mg/kg).
`CC(=O)c1c(C)c2cnc(Nc3ccc(N4CCNCC4)cn3)nc2n(C2CCCC2)c1=O` gave a Vd of 3.3 L/kg (male Sprague-Dawley rat; 5 mg/kg).
`COCC(=O)N1CCC[C@H](C(=O)NCc2nc(-c3ccccc3)cs2)C1` has a Vd of 0.18 L/kg (male Sprague-Dawley rat; 1 mg/kg).
With `Cc1cc(S(=O)(=O)N[C@]2(C)C[C@@H](N3CCN(CC4CCN(c5ccc6c(c5F)n(C)c(=O)n6C5CCC(=O)NC5=O)CC4)CC3)C2)ccc1Nc1ncc(C(F)(F)F)c(N2CCC[C@](C)(O)C2)n1` (stereo partly drawn) the Vd was 7 L/kg (rat; 2 mg/kg).
